The subject of one data set is MMP-9. Conditions: cited from earlier work.
Data set [1] deals with cortical lesion after controlled cortical impact. The note with it: TBI mice; routes of administration and dose regimens different; cited from earlier work.
The test system of data set [2] is red blood cells (horse whole blood). Put plainly: Hemolysis of red blood cells. Type of data set: cell-based. Conditions: up to concentrations of 160 μM; 37 °C, 1 h. The method, boiled down: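 Horse whole-blood RBCs were pelleted at 7 000g and washed three times in 0.1 M PBS. Test compound, from DMSO stock, was incubated with RBCs in PBS at final 5–160 μM for 1 h at 37 °C, in duplicate. Controls were Triton X-100 (positive) and DMSO/PBS (negative). Samples were spun at 13 000g, supernatant absorbance was read at 541 nm, and IC50 was calculated from the plotted data.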

The subject of another data set is HepG2 cells. Nature of the data set: XTT cytotoxicity assay. Type of data set: cell-based. The method in brief:
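XTT viability in HepG2 cells, run in triplicate, with IC50 obtained by curve fitting.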
A general note: Formazan colour is commonly taken as a measure of viable cells.

Data set [3] is described as follows: Water solubility determination. Type of data set: physicochemical. The note with it: saturated solution in water. The method in brief: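 A saturated solution of test compound in water was centrifuged. The supernatant was quantified by UPLC with UV detection at 245 nm against calibration curves from known concentrations. The relative value compares the solubilities of the two compounds measured this way.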

A short description of data set [4]: PK and brain distribution after single iv dose. Type of data set: in vivo, mice (male C57Bl/6J). The note with it: male mice.
[5] abbreviates: 2 after single iv dose of 2 (6.3 mg/kg), plasma.
Where [6] appears, read: 2 in brain after single iv dose of 2 (6.3 mg/kg).
Where [7] appears, read: 2 in brain after single iv dose of 3 (7.8 mg/kg).
[8] abbreviates: 2 in plasma after single iv dose of 2 (6.3 mg/kg).
[9] abbreviates: 2 in plasma after single iv dose of 3 (7.8 mg/kg).

Converted amounts (≈) assume the structure as drawn.

Turning to “TIMP-1: tissue inhibitor of matrix metalloproteinase-1”, the residence time in the data set with MMP-9 (time the inhibitor remains complexed with the target) is reported as 7.9 min.
Take `O=S(=O)(CC1CS1)c1ccc(Oc2ccccc2)cc1` (centres unmarked) [SB-3CT]: in data set [1], the “reduction in brain damage” value is listed as 14%.
Consider `O=S(=O)(CC1CS1)c1ccc(Oc2ccc(O)cc2)cc1` (centres unmarked) [Compound 2, p-hydroxy SB-3CT], for which the Ki (usually the dissociation constant of the complex between target and ligand, obtained from inhibition or displacement) on MMP-9 (MMP-9) was 0.16 ± 0.08 µM. In addition, the “hemolysis of red blood cells” value in data set [2] was “not observed”. Half-maximal inhibition in the data set with HepG2 cells (IC50) was put at 114 ± 1 µM. For the same compound, the aqueous solubility (commonly the concentration that dissolves in the medium under given conditions) in data set [3] was determined as 22.2 µg/mL (≈ 68.9 µM). Moreover, the brainAUC/plasmaAUC in data set [4] (2 after single iv dose of 2 (6.3 mg/kg)) stood at 1.2. Besides, in data set [4] (setting [5]), the CL was 105 mL/min/kg and the Vd (usually the apparent volume that relates the amount in the body to the concentration in plasma or blood) worked out at 0.850 L/kg. In data set [4] (2 after single iv dose of 3 (7.8 mg/kg)), this compound yielded a brainAUC/plasmaAUC of 0.53. Besides, in data set [4] (setting [6]), the AUC0-last stood at 232 pmol·min/mg, the “AUC0-∞” value stood at 235 pmol·min/mg, the t1/2α is 3.0 min and the t1/2β is on record as 49 min. Also, in data set [4] (setting [7]), the AUC0-last was found to be 26 pmol·min/mg, the “AUC0-∞” value is recorded as 27 pmol·min/mg, the t1/2α turned out to be 3.1 min and the t1/2β turned out to be 8.3 min. In data set [4] (setting [8]), the AUC0-last is 189 µM·min, the “AUC0-∞” value stood at 195 µM·min, the t1/2α came out at 3.4 min and the t1/2β is reported as 45 min. In addition, in data set [4] (setting [9]), the AUC0-last worked out at 49 µM·min, the “AUC0-∞” value was 49 µM·min, the t1/2α is 3.0 min and the t1/2β turned out to be 6.5 min.

The values are drawn from publication PMC5800744 (ACS chemical neuroscience, 2015).
